Experimental data: article PMC3268775 (Journal of the American Chemical Society, 2012)
Numbered stars: 1 amine (or outer) side, 2 acyl side, 3 side chain; on linkers, the order of the positions; unused ones are H or OH. Square brackets hold non-standard residues; d marks the D form. Peptide text beside a SMILES is read from it. * marks the point of attachment. Isonicotinoyl(2-(4-Me-2-Py)) = Cc1ccnc(-c2cc(C(=O)*)ccn2)c1; X1 = O=C([C@H](Cc1c(F)cc(O)c(F)c1F)N[*:1])[*:2]

What was measured:
[1] = Transient absorption of the charge-separated state, free peptide; format: physicochemical; conditions: 50 μM peptide, 50 mM sodium borate pH 8.3, λexc 355 nm
Procedure, shortened: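 Transient absorption decays were read at 380, 480 (Re excited state), 525 (bpy anion) and 425 nm (F3Y radical). ΔOD came from PMT voltage against the pre-flash baseline. Short decays were fitted from the maximum-amplitude point, averaging 3–6 traces.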

[2] = Flash-quench transient absorption: •F3Y radical of free peptide; format: physicochemical
Procedure, shortened: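 Free Re-labelled test peptide (50 μM) with 1 mM Ru(NH3)6Cl3 flash quencher, 1 mM CDP and 3 mM ATP in 50 mM borate, pH 8.3, 15 mM MgSO4, 5% glycerol. Samples were equilibrated 3 min at 23 °C and flowed through the cuvette, then excited with a 7 ns 355 nm pulse. Spectra averaged three data sets with FFT noise filtering. Kinetic traces were fitted by weighted least squares; errors are one SD.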

Y730F-α2 = target: T1, Y730F-α2 (Escherichia coli, UniProt P00452, Y730F); test: Flash-quench transient absorption: •F3Y radical in presence of Y730F-α2; format: biochemical; conditions: for radical lifetime change / radical injection (in words): Y730F-α2; for •F3Y lifetime: monoexponential, 50 μM peptide
T1 sequence (P00452 1-761 Y730F): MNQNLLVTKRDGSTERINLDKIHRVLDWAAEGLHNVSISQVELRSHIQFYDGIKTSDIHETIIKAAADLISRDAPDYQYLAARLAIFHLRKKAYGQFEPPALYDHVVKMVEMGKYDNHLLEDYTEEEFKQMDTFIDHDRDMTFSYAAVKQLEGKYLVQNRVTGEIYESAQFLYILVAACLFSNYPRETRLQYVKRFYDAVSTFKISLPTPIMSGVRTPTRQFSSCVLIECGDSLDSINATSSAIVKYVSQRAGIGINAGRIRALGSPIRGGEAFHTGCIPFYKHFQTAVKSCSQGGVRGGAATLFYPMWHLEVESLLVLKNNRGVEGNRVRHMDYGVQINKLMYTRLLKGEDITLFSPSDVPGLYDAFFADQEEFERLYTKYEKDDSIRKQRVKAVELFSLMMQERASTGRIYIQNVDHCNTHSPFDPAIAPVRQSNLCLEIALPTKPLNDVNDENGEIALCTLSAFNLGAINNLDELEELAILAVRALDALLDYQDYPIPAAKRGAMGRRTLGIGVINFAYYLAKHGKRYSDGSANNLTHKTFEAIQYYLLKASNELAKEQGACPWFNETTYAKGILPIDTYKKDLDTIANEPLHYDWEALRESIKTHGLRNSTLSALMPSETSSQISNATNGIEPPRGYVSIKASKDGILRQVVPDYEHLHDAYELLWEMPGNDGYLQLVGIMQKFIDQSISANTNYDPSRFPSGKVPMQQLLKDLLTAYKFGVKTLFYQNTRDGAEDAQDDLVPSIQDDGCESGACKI
Procedure, shortened: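 Laser flash-quench transient absorption at 23 °C in 50 mM sodium borate, pH 8.3, 15 mM MgSO4, 5% v/v glycerol. Final mix: 50 μM Re-labelled test peptide, 100 μM α2 mutant, 1 mM Ru(NH3)6Cl3, 1 mM CDP, 3 mM ATP, flowing through the cuvette. α2 was N-terminally His6-tagged E. coli protein, IPTG-induced in BL21(DE3) and Ni-NTA purified. Excitation was a 7 ns 355 nm pulse. Decays averaged 3–6 traces and were fitted by weighted least squares from 1 μs.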

CC[C@H](C)[C@H](NC(=O)[C@H](CCC(N)=O)NC(=O)CNC(=O)[C@@H](NC(=O)[C@H](CC(C)C)NC(=O)[C@H](Cc1c(F)cc(O)c(F)c1F)NC(=O)c1ccnc(-c2cc(C)ccn2)c1)C(C)C)C(=O)N[C@@H](CC(=O)O)C(=O)N[C@@H](CO)C(=O)N[C@@H](CCC(=O)O)C(=O)N[C@H](C(=O)N[C@@H](CC(=O)O)C(=O)N[C@H](C(=O)N[C@@H](CC(=O)O)C(=O)N[C@@H](CC(=O)O)C(=O)N[C@@H](CC(C)C)C(=O)N[C@@H](CO)C(=O)N[C@@H](CC(N)=O)C(=O)N[C@@H](Cc1ccccc1)C(=O)N[C@@H](CCC(N)=O)C(=O)N[C@@H](CC(C)C)C(=O)O)[C@@H](C)O)C(C)C [[Re]–F3Y–βC19] ({Isonicotinoyl(2-(4-Me-2-Py))}-[X1]LVGQIDSEVDTDDLSNFQL-OH; N-terminus and C-terminus assumed)
decay time constant of transient signal, [Re^I]* ([1]; λdet 380 nm, 1 mM CDP, 3 mM ATP, 15 mM MgSO4, 5% glycerol): 60 ± 2 ns
decay time constant of transient signal, [Re^I]* ([1]; λdet 480 nm): 61 ± 2 ns
fast time component, recombination of charge-separated state ([2]; flash quench, 20 mol equiv Ru(NH3)6Cl3, λdet 425 nm): 100 ns
•F3Y lifetime τ395 ([2]; free peptide, 395 nm, monoexponential, 50 μM peptide, 1 mM Ru(NH3)6Cl3, 1 mM CDP, 3 mM ATP, 15 mM MgSO4, 5% glycerol, 50 mM borate pH 8.3, average of 3–6 data sets): 14.7 ± 0.2 μs
•F3Y lifetime τ410 ([2]; free peptide, 410 nm, monoexponential, 50 μM peptide, 1 mM Ru(NH3)6Cl3, borate pH 8.3, average of 3–6 data sets): 13.5 ± 0.2 μs
•F3Y lifetime τ425 ([2]; free peptide, 425 nm, monoexponential, 50 μM peptide, 1 mM Ru(NH3)6Cl3, borate pH 8.3, average of 3–6 data sets): 14.5 ± 0.4 μs
photochemical yield of •F3Y formation ([2]; optimized flash-quench system, 20 mol equiv Ru(NH3)6Cl3, calculated, see SI): 4.9%
radical lifetime change / radical injection (in words) (Y730F-α2): radical injection into the surface of the protein is blocked
•F3Y lifetime (Y730F-α2; Y730F-α2, 395 nm, 100 μM α2, pH 8.3): 14.4 ± 0.2 μs
•F3Y lifetime (Y730F-α2; Y730F-α2, 410 nm, 100 μM α2, pH 8.3): 13.7 ± 0.2 μs
•F3Y lifetime (Y730F-α2; Y730F-α2, 425 nm, 100 μM α2, 1 mM Ru(NH3)6Cl3, 1 mM CDP, 3 mM ATP, borate pH 8.3): 14.0 ± 0.2 μs
radical lifetime change / radical injection (in words) (Y730F-α2; listed as [Re]–•F3Y–βC19): no significant change in radical lifetime
